Experimental data taken from ChEMBL document CHEMBL1123186, “Enzymatic phosphorylation of the antiherpetic agent 9-[(2,3-dihydroxy-1-propoxy)methyl]guanine” (1986).
Values after ≈ are worked out from the molar mass of the structure shown.

Tests used:
Type in all cases: functional
[1] = test system: Human alphaherpesvirus 1; experiment: Compound was tested for the inhibition of HSV-1 polymerase; design: concentration or dose not given beside the values
In short: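 Analog first phosphorylated 3 h at 37 °C with HSV1 TK, GMP kinase, creatine kinase/phosphocreatine, 5 mM ATP and HSV1-infected HeLa crude extract; 20 µL aliquots added to 100 µL polymerase mix with 50 mM Tris pH 8, 5 mM MgCl2, activated salmon sperm DNA, 0.05 mM each dNTP ([3H]dTTP), 0.1 M (NH4)2SO4, and infected-HeLa extract or purified HSV1 polymerase; 1 h 37 °C; TCA-precipitable counts.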

[2] = test system: Human alphaherpesvirus 1; experiment: Phosphorylation by HSV-1 thymidine kinase
In short: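 Affinity-purified HSV1 TK (1 unit) from infected HeLa cells, 37 °C for 1 h, with 40 µg nucleoside in 50% Me2SO. Buffer: 50 mM Tris pH 7.5, 5 mM MgCl2, 5 mM ATP, 2 mM DTT, 2.5 mM NaF, 15 mM phosphocreatine, creatine kinase and BSA. Nucleoside and phosphates separated by anion-exchange HPLC (KH2PO4 gradient, pH 3.0) and quantified from peak areas.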

[3] = test system: MRC5; experiment: Compound was tested for 50% inhibition of HSV-1 induced cytopathic effect in MRC-5 cells; settings: Homo sapiens, read-out: ED50 (the source's name)
[4] = test system: MRC5; experiment: Compound was tested for 50% inhibition of HSV-1 induced cytopathic effect in MRC-5 cells; Not active; settings: Homo sapiens, read-out: ED50 (the source's name)
[5] = target: T1, DNA polymerase alpha catalytic subunit (Homo sapiens) (UniProt P09884); experiment: Compound was tested for the inhibition of HeLa DNA polymerase; settings: concentration not given here
T1 sequence (whole entry): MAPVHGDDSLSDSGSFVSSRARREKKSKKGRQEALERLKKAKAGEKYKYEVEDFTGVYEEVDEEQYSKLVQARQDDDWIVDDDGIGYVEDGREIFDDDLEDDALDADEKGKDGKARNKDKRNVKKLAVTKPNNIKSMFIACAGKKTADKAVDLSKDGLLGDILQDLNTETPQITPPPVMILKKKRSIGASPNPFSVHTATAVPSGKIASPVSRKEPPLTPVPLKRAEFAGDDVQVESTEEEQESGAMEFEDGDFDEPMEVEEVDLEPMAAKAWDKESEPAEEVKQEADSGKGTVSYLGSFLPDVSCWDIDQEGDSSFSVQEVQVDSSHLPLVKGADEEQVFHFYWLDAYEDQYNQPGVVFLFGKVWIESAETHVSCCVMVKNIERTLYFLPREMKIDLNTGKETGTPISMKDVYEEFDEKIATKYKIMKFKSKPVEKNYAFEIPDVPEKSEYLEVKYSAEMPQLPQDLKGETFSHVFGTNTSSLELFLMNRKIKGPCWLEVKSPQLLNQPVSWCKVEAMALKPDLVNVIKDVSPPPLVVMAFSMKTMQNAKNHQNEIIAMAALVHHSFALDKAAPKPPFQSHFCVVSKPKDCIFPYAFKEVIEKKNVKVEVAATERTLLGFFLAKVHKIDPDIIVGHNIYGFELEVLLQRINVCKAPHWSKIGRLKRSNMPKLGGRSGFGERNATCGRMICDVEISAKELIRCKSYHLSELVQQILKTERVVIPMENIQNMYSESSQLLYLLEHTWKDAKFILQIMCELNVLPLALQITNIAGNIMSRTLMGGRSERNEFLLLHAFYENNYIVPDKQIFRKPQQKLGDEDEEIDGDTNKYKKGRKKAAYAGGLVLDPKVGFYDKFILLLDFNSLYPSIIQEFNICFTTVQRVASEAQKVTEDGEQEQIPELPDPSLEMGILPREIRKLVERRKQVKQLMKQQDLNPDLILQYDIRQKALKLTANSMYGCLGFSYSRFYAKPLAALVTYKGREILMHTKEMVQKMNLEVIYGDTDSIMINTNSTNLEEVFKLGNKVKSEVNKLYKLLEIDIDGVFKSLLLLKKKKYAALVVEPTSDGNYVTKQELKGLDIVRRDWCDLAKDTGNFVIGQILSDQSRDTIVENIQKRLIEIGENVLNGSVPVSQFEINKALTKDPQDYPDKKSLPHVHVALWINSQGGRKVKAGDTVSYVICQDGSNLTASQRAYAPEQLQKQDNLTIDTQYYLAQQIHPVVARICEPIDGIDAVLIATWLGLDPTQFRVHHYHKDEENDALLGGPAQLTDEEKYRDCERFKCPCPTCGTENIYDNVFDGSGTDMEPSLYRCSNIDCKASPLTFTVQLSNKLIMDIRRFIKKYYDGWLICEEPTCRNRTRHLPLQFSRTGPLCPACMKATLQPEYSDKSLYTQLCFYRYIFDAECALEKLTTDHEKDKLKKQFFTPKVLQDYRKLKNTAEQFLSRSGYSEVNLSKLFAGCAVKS
In short: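 Cellular polymerase taken from crude HSV1-infected HeLa extract, assayed without (NH4)2SO4. Inhibitor came as 20 µL of a 3-h, 37 °C enzymatic phosphorylation mixture, in 50 mM Tris pH 8 with 5 mM MgCl2, activated salmon sperm DNA and 0.05 mM each dNTP ([3H]dTTP). Incubation 1 h at 37 °C, then TCA-insoluble radioactivity counted.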

[6] = test system: MRC5; experiment: Compound was tested for 50% inhibition of HSV-1 induced cytopathic effect in MRC-5 cells; 3-6; settings: Homo sapiens, read-out: ED50 (the source's name)

SMILES	Inhibition [1] [%]	Phosphorylation [2] [%]	inhibition [5] [%]	other results
Nc1nc(O)c2ncn(COCC(O)CO)c2n1 (single isomer, unassigned; form 2)	14	–	–	–
Nc1nc(O)c2ncn(COCCCO)c2n1	–	88	–	EC50 [3]: 50 µg/mL (≈ 209 µM)
Nc1nc(O)c2ncn(COCC(O)CF)c2n1 (centres undefined)	–	4	–	EC50 [4]: > 100 µg/mL
Nc1nc(O)c2ncn(COCC(F)CO)c2n1 (centres undefined)	–	42	–	EC50 [3]: 25 µg/mL (≈ 97.2 µM)
CC(O)COCn1cnc2c(O)nc(N)nc21 (centres undefined)	–	5	–	EC50 [3]: 100 µg/mL (≈ 418 µM)
Nc1nc(O)c2ncn(COCC(O)CO)c2n1 (single isomer, unassigned; form 1) [listing 1 of 2 here]	54	–	–	–
Nc1nc(O)c2ncn(COCC(O)CO)c2n1 (centres undefined) [listing 1 of 2 here]	–	–	6	–
Nc1nc2c(ncn2COCCO)c(=O)[nH]1 [ACYCLOVIR]	86	–	37	–
Nc1nc(O)c2ncn(COCC(O)CO)c2n1 (single isomer, unassigned; form 1) [listing 2 of 2 here]	–	–	10	–
Nc1nc(O)c2ncn(COCC(O)CO)c2n1 (centres undefined) [listing 2 of 2 here]	36	59	–	EC50 [6]: 3 µg/mL (≈ 11.8 µM)
Nc1nc2c(ncn2COC(CO)CO)c(=O)[nH]1 [GANCICLOVIR]	60	–	17	–
